Results as given in ChEMBL document CHEMBL4373712, “Bioactivatable Pseudotripeptidization of Cyclic Dipeptides To Increase the Affinity toward Oligopeptide Transporter 1 for Enhanced Oral Absorption: An Application to Cyclo(l-Hyp-l-Ser) (JBP485)” (J Med Chem, 2019).
Calls of active or inactive are those of the source. The calls are words filed in the database; no cut-off is given here.

Key:
[1] = Ratio of half-life in pH 7.2 phosphate buffer to half-life in Sprague-Dawley rat plasma; format: ADME
Rattus norvegicus [2] = assay: (§1) Anti-hepatitis activity in ANIT-induced Sprague-Dawley rat model of liver injury assessed as reduction in liver necrosis at 3.125 to 25 mg/kg, po administered 30 mins prior to ANIT challenge and subsequent dosing at 8, 22, 32, and 46 hrs post ANIT challenge and measured 48 hrs post ANIT challenge by H and E staining-based assay; format: functional, organism-based
Method in brief: (§2)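 ANIT 50 mg/kg ip liver-injury model in male SD rats, 6 per group. Oral or ip treatment at 30 min before and 8, 22, 32 and 46 h after ANIT. Liver excised at 48 h, fixed in 4% formalin, stained with H&E, and examined microscopically for hepatocellular edema and necrosis.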

[3] = Terminal half-life in Sprague-Dawley rat assessed as JBP485 level at 12 mg/kg equiv of JBP485 administered orally by UPLC-MS/MS analysis; format: ADME, organism-based; settings: in vivo, po
Method in brief: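 Fasted male SD rats (200–250 g), oral 12 mg/kg (prodrugs calculated as JBP485). Jugular blood 0.083–10 h, centrifuged, plasma JBP485 by UPLC-MS/MS; n=6.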

Rattus norvegicus [4] = assay: as §1, with “serum aspartate aminotransferase level” for “liver necrosis”, “challenge” for “challenge by H and E staining-based assay”; format: functional, organism-based
Method in brief: (§3)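 ANIT (50 mg/kg ip, olive oil) cholestatic liver injury in male SD rats, 6 per group. Oral or ip dosing (UDCA 100 mg/kg po in CMC-Na) at 30 min before and 8, 22, 32 and 46 h after ANIT. Serum collected at 48 h from the abdominal aorta; ALT and AST activities measured with kits.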

[5] = Ratio of half-life in pH 7.2 phosphate buffer to half-life in Sprague-Dawley rat liver homogenates; format: ADME, tissue-based; settings: tissue homogenate
[6] = biological target: T1, Solute carrier family 15 member 1 (Rattus norvegicus, UniProt P51574); assay: Ratio of test compound effect to JBP485 effect for substrate activity at PEPT1 in Sprague-Dawley rat jejunum assessed as effective permeability; format: ADME, tissue-based
T1 sequence (P51574 whole entry): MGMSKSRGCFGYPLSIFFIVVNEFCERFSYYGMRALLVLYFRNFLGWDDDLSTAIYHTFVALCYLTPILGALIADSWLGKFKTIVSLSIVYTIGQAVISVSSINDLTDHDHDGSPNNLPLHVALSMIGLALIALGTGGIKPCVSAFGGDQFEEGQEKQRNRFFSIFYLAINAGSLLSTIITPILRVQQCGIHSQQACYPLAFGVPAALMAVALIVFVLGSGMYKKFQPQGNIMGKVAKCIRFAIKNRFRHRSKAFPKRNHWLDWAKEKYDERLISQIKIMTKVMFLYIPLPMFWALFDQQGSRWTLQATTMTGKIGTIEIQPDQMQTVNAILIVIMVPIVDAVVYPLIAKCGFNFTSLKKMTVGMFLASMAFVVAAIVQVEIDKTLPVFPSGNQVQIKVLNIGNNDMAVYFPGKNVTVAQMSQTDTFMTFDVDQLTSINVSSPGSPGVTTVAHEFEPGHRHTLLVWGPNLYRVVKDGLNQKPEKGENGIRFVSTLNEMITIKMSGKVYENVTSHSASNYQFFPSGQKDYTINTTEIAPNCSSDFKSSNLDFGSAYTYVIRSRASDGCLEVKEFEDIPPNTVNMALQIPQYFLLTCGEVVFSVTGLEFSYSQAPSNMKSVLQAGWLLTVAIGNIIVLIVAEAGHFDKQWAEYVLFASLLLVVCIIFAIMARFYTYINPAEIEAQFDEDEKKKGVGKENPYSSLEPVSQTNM
Method in brief: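 In situ single-pass jejunal perfusion in fasted (12 h) male SD rats anaesthetised with urethane 1.5 g/kg i.p. About 10 cm of jejunum was perfused at 0.2 mL/min with pH 6.0 HEPES buffer containing 5 mM compound. Outflow was collected 15–120 min after steady state and assayed by HPLC. Peff was calculated from outlet/inlet concentration and volume ratios and segment radius and length.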

[7] = Oral bioavailability in Sprague-Dawley rat assessed as JBP485 level at 12 mg/kg equiv of JBP485 by UPLC-MS/MS analysis; format: ADME, organism-based; settings: in vivo
Method in brief: (§4)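 Male SD rats, 200-250 g, fasted 12 h with water, n=6. Oral dose of 12 mg/kg as JBP485 equivalent; dose-effect arms at 12 and 100 mg/kg. JBP485 given iv at 6 mg/kg as the reference. Jugular blood taken at 0.083-10 h. Plasma JBP485 by UPLC-MS/MS. Absolute F = (AUCpo×Div)/(AUCiv×Dpo)×100%, using AUC0-t.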

[8] = Ratio of half-life in pH 7.2 phosphate buffer to half-life in Sprague-Dawley rat intestinal homogenates; format: ADME, tissue-based; settings: tissue homogenate
[9] = Cmax in Beagle dog assessed as JBP485 level at 12 mg/kg equiv of JBP485 administered orally by UPLC-MS/MS analysis; format: ADME, organism-based, Canis lupus familiaris; set-up: dose 12 mg/kg, route oral; settings: in vivo, po
Method in brief: (§5)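 Male beagle dogs, 2 years old, 8-10 kg, n=6. Single oral dose of 12 mg/kg (prodrug dosed as JBP485 equivalent) given in aqueous solution. Jugular venipuncture blood taken at 0.167-8 h into sodium heparin tubes. Plasma JBP485 measured by UPLC-MS/MS; AUC0-t and Cmax from the concentration-time profiles.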

Rattus norvegicus [10] = assay: (§6) Anti-hepatitis activity in ANIT-induced Sprague-Dawley rat model of liver injury assessed as reduction in serum alanine aminotransferase level at 6.25 to 12.5 mg/kg, ip administered 30 mins prior to ANIT challenge and subsequent dosing at 8, 22, 32, and 46 hrs post ANIT challenge and measured 48 hrs post ANIT challenge; format: functional, organism-based; method in brief: as §3
[11] = Terminal half-life in Sprague-Dawley rat at 6 mg/kg, iv by UPLC-MS/MS analysis; format: ADME, organism-based; settings: in vivo, read-out: beta t1/2 (converted)
Method in brief: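 Fasted male SD rats given JBP485 6 mg/kg intravenously. Jugular blood sampled 0.083–10 h, plasma by UPLC-MS/MS; n=6.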

[12] = Terminal half life in Sprague-Dawley rat assessed as JBP485 level at 12 mg/kg, po by LC-MS/MS analysis; format: ADME, organism-based; settings: in vivo
Method in brief: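 Male SD rats (200–250 g) fasted 12 h, given JBP485 or prodrug (calculated as JBP485) orally at 12 or 100 mg/kg. Jugular blood sampled 0.083–10 h, plasma JBP485 by UPLC-MS/MS; n=6.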

[13] = Cmax in Sprague-Dawley rat assessed as JBP485 level at 100 mg/kg, po by LC-MS/MS analysis; format: ADME, organism-based; set-up: dose 100 mg/kg, route oral; settings: in vivo; method in brief: as §4
Rattus norvegicus [14] = assay: as §1, with “hepatocellular edema” for “liver necrosis”, “6.25” for “3.125”; format: functional, organism-based; method in brief: as §2
[15] = AUC (0 to t) in Beagle dog at 12 mg/kg, po by UPLC-MS/MS analysis; format: ADME, organism-based, Canis lupus familiaris; settings: in vivo; method in brief: as §5
[16] = Tmax in Beagle dog at 12 mg/kg, po by UPLC-MS/MS analysis; format: ADME, organism-based, Canis lupus familiaris; settings: in vivo
Method in brief: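 Male beagle dogs, 2 years old, 8–10 kg, dosed orally at 12 mg/kg (prodrug calculated as JBP485) in aqueous solution. Jugular blood taken 0.167–8 h into heparin, centrifuged, plasma JBP485 by UPLC-MS/MS; n=6.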

Rattus norvegicus [17] = assay: as §6, with “aspartate” for “alanine”; format: functional, organism-based; method in brief: as §3

Row | SMILES | Ratio [1] | Activity (Rattus norvegicus [2]) | beta t1/2 [3] | Activity (Rattus norvegicus [4]) | Ratio [5] | Ratio [6] | F [7] | Ratio [8] | Cmax [9] | Activity (Rattus norvegicus [10]) | half-life [11] | beta t1/2 [12] | Cmax [13] | Activity (Rattus norvegicus [14]) | AUCt [15] | Tmax [16] | Activity (Rattus norvegicus [17])
1 | CC(C)[C@H](N)C(=O)OC[C@@H]1NC(=O)[C@@H]2C[C@@H](O)CN2C1=O | 3 to 35 | Active | 2.11 h | Active | 3 to 35 | 6.03 | 50.1% | 3 to 35 | 85.9 nM/ml | – | – | – | – | – | – | – | –
2 | O=C1N[C@@H](CO)C(=O)N2C[C@H](O)C[C@@H]12 | – | – | – | – | – | – | – | – | – | Active | 1.13 h | 2.12 h | 95.96 nM/ml | Active | 89.15 nM/ml.hr | 1.5 h | Active
